The entries come from a sample that favours hits as a whole.
IDH1 mut inh – blocks human IDH1 R132H reductase activity | O75874 | diaphorase/resazurin fluorescence, 60 min | inhibition, % at 10 µM | 70,000 compounds, 0.18% hits; in the data active = inhibition above about 34%; inconclusive = no clear call, values can overlap the other calls; inactive = below about 11%;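 also: 0% = DMSO and 100% = no enzyme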
GASC1 inh – blocks human GASC-1 (KDM4C) demethylase activity. Q9H3R0. GST-KDM4C 2-372, H3K9me3 peptide, LANCE TR-FRET. inhibition, % at 12.5 µM. 96,000 compounds, 0.15% hits. AID 720574;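 active = mean replicate inhibition above about 25%, with at least 55% of replicates also reaching it, limit read from the data, passing the limit was not always enough; inconclusive = only one of those two conditions met; inactive = neither condition met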
Target sequence (Q9H3R0 2-372 limits assumed): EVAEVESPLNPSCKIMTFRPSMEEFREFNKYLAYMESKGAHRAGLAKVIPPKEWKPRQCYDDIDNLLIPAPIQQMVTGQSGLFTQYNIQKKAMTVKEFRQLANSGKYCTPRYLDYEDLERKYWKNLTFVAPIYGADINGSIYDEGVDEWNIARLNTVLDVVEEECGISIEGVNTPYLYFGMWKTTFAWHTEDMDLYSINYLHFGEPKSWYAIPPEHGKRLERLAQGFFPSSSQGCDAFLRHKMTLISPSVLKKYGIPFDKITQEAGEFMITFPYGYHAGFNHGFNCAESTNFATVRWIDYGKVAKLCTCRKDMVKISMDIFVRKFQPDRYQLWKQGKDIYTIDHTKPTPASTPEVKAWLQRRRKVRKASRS
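Material: GST-tagged GASC-1 (JMJD2C) catalytic fragment, aa 2-372 / Quantity: enzyme final amount 10 nM / Medium: HEPES buffer, pH 7.5, plus ascorbate / Doses: one test concentration per compound / Incubation: 30 min reaction, 60 min detection, RT / Measured by: LANCE TR-FRET / Read-out: inhibition from TR-FRET ratio decrease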
T cruzi growth-1 – inhibitors of T. cruzi proliferation. AID 624255. T. cruzi beta-gal in NIH3T3, GalScreen luminescence, 90 h. inhibition, % at 8.34 µM. 77,000 compounds, 5.9% hits;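 active = mean inhibition above about 93%, with at least 55% of replicates each passing it, limit read from the data, passing the limit was not always enough; inconclusive = only one of those two conditions holds; inactive = neither condition holds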
T cruzi growth-2 – Trypanosoma cruzi proliferation inhibition | AID 651739 | 5,600 compounds, 72% hits | inhibition, % at 8.35 µM | shares compounds with T cruzi growth-1 | T. cruzi beta-gal in NIH3T3, GalScreen luminescence, 90 h;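 active = mean replicate inhibition above about 95% and at least 55% of replicates individually reaching it, limit read from the data; inconclusive = only one of the two criteria is met; inactive = neither criterion is met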
T cruzi growth-3 – Trypanosoma cruzi proliferation inhibition. 5,600 compounds, 21% hits. AID 651740. T. cruzi beta-gal in NIH3T3, GalScreen luminescence, 90 h. inhibition, % at 2.09 µM. shares compounds with T cruzi growth-1;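 active = mean inhibition above about 95%, with at least 55% of replicates also reaching it, limit read from the data; inconclusive = meets just one of the two conditions; inactive = meets neither condition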;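 also: plate controls were neutral control median for no effect and positive control median for full effect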
3T3 cytotox – kills mouse NIH/3T3 fibroblasts; cytotoxicity (signal decrease), % at 8.35 µM; NIH/3T3 viability, CellTiter-Glo ATP luminescence, 90 h; shares compounds with T cruzi growth-1; 5,600 compounds, 14% hits;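 active = mean signal decrease across replicates above about 35% based on untreated-well scatter, with enough replicates individually passing, limit read from the data; inconclusive = no rule stated though some were filed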;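 also: 0% = median of neutral control wells and 100% = median of positive control wells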
3T3 cytotox 2 – cytotoxicity in mouse NIH/3T3 fibroblasts; shares compounds with T cruzi growth-1; NIH/3T3 viability, CellTiter-Glo ATP luminescence, 90 h; inhibition, % at 24.9 µM; 5,600 compounds, 56% hits;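 active = mean loss of cell viability signal at or above a set limit, and enough replicates individually reaching it; inconclusive = meets only the mean limit or only the replicate share; inactive = meets neither condition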;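 also: 0% = median of neutral control wells and 100% = median of positive control wells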
Numbers without * were called inactive; ! = a repeat was not active.

`CC(C)CC#Cc1ccc2c(c1)O[C@@H](CN(C)Cc1cccnc1)[C@@H](C)CN([C@H](C)CO)S2(=O)=O` gave IDH1 mut inh 9.9, GASC1 inh -0.7 and T cruzi growth-1 65.1.
For CC(=O)N1CCCCN2[C@H](CO)[C@@H](c3ccc(C#Cc4ccccc4F)cc3)[C@H]2C1 the results were GASC1 inh 1.3, T cruzi growth-1 102.8*, T cruzi growth-2 74.7, T cruzi growth-3 44.0, 3T3 cytotox 45.9* and 3T3 cytotox 2 104.3*.
`CC(C)COC(=O)N(C)C[C@@H]1OCc2cnnn2CCCC(=O)N([C@H](C)CO)C[C@H]1C` gave GASC1 inh -0.3, T cruzi growth-1 101.4*!, T cruzi growth-2 -17.9, T cruzi growth-3 34.4, 3T3 cytotox -4.3 and 3T3 cytotox 2 12.3.
`OCCCc1nc2ccccc2n1Cc1c(F)cccc1Cl` gave IDH1 mut inh -0.1.
For O=C(C[C@@H]1CC[C@H]2[C@@H](COC[C@@H](O)CN2S(=O)(=O)c2cccc(Cl)c2)O1)Nc1ccccc1 the results were GASC1 inh -1.4 and T cruzi growth-1 -4.2.
`CC(C)CC#Cc1cnc2c(c1)C(=O)N([C@H](C)CO)C[C@@H](C)[C@@H](CN(C)Cc1ccc(F)cc1)O2` gave IDH1 mut inh -0.5, GASC1 inh -2.4 and T cruzi growth-1 86.1.
Screening C[C@@H]1CN([C@H](C)CO)C(=O)c2cccc(NC(=O)c3ccc(-c4nccs4)cc3)c2O[C@@H]1CN(C)Cc1ccc(C(F)(F)F)cc1 returned IDH1 mut inh -12.0, GASC1 inh -1.0 and T cruzi growth-1 106.1.
C=C[C@@]1(C)C[C@@]2(OC[C@@]3(C)O[C@@H]23)Oc2c1c(=O)oc1cccc(C)c21 was read as IDH1 mut inh 0.6.
For CC(=O)N(C)C[C@H]1Oc2cc(C#Cc3ccccn3)ccc2S(=O)(=O)N([C@@H](C)CO)C[C@@H]1C the results were IDH1 mut inh -9.3, GASC1 inh -4.2 and T cruzi growth-1 52.9.
CN1c2ccc(-c3cccc(C#N)c3)cc2[C@@H]2[C@@H](CCN2C(=O)Nc2cc(F)ccc2F)[C@@H]1CO was read as GASC1 inh -1.8, T cruzi growth-1 inconclusive, T cruzi growth-2 99.6*, T cruzi growth-3 93.3, 3T3 cytotox 22.3 and 3T3 cytotox 2 13.2.
`CCCN(C)C[C@@H]1Oc2cc(C#Cc3ccc(F)cc3)ccc2S(=O)(=O)N([C@@H](C)CO)C[C@@H]1C` gave IDH1 mut inh -0.2, GASC1 inh 2.7, T cruzi growth-1 85.4*, T cruzi growth-2 108.5*, T cruzi growth-3 inconclusive, 3T3 cytotox inconclusive and 3T3 cytotox 2 105.7*.
`CC(C)NC(=O)Nc1ccc2c(c1)C(=O)N([C@H](C)CO)C[C@H](C)[C@@H](CN(C)C(=O)Nc1ccc(C(F)(F)F)cc1)OCCCC[C@@H](C)O2` gave GASC1 inh -0.7 and T cruzi growth-1 46.3.
C[C@H]1CN([C@@H](C)CO)S(=O)(=O)c2ccc(C#CC3CC3)cc2O[C@@H]1CN(C)Cc1ccccc1F was read as IDH1 mut inh -2.9, GASC1 inh 17.9, T cruzi growth-1 111.9*, T cruzi growth-2 96.6*, T cruzi growth-3 116.9*, 3T3 cytotox 1.6 and 3T3 cytotox 2 104.2*.
C[C@@H]1CN([C@H](C)CO)C(=O)c2cc(NS(=O)(=O)c3cn(C)cn3)ccc2O[C@@H]1CN(C)Cc1ccc2c(c1)OCO2 was read as GASC1 inh -0.6 and T cruzi growth-1 -45.6.
For C[C@@H]1CCCCO[C@H](CN(C)Cc2ccc(C(F)(F)F)cc2)[C@H](C)CN([C@@H](C)CO)C(=O)c2cc(NS(=O)(=O)c3cccs3)ccc2O1 the results were IDH1 mut inh 1.0, GASC1 inh -2.2, T cruzi growth-1 112.6*, T cruzi growth-2 97.0*, T cruzi growth-3 104.2*, 3T3 cytotox 18.2 and 3T3 cytotox 2 103.0*.
C[C@H](CO)N1C[C@H](C)[C@@H](CN(C)Cc2ccc(C(F)(F)F)cc2)Oc2ccc(NC(=O)c3ccncc3)cc2CC1=O was read as IDH1 mut inh 0.8, GASC1 inh 0.6, T cruzi growth-1 95.9*, T cruzi growth-2 105.5*, T cruzi growth-3 32.7, 3T3 cytotox 13.9 and 3T3 cytotox 2 58.8*.
For Cc1ccnc(SCC(=O)Nc2sc3c(c2C(=O)Nc2ccccc2)CCCC3)n1 the results were IDH1 mut inh 1.2.
`CN1C[C@@H](O)COC[C@@H]2O[C@@H](CC(=O)N3CCN(c4ccccc4)CC3)CC[C@H]21` gave GASC1 inh 0.5 and T cruzi growth-1 12.8.
`COc1ccc(S(=O)(=O)N(C)C[C@@H]2OCCCC[C@@H](C)Oc3ccc(NC(=O)C4CCCCC4)cc3C(=O)N([C@@H](C)CO)C[C@@H]2C)cc1` gave IDH1 mut inh 1.1, GASC1 inh -0.3, T cruzi growth-1 98.6*, T cruzi growth-2 94.1, T cruzi growth-3 56.7, 3T3 cytotox 11.6 and 3T3 cytotox 2 72.4*.
For C[C@@H]1CN([C@H](C)CO)S(=O)(=O)c2ccc(C#CC3(O)CCCC3)cc2O[C@H]1CN(C)C(=O)c1ccncc1 the results were IDH1 mut inh -0.1, GASC1 inh 2.2 and T cruzi growth-1 0.9.
Screening CN(C)C1=NC(C(F)(F)F)(C(F)(F)F)N=C(c2ccccc2)O1 returned IDH1 mut inh -0.1.
`COc1ccc(-c2ccc3c(c2)O[C@H](CN(C)C(=O)c2ccccc2F)[C@H](C)CN([C@@H](C)CO)S3(=O)=O)cc1` gave IDH1 mut inh 2.2, GASC1 inh 1.5 and T cruzi growth-1 86.1.
Cc1ccnc(NS(=O)(=O)c2ccc(NC(=O)c3csc4c3CCCC4)cc2)n1 was read as IDH1 mut inh 0.6.
Screening N#C[C@@H]1[C@@H](c2ccc(C#Cc3cccnc3)cc2)[C@@H](CO)N1C(=O)C1CC1 returned GASC1 inh 0.1 and T cruzi growth-1 37.1.
C[C@H](CO)N1C[C@H](C)[C@@H](CN(C)S(C)(=O)=O)Oc2cc(-c3cccc(F)c3)ccc2S1(=O)=O was read as IDH1 mut inh -1.7, GASC1 inh -0.2 and T cruzi growth-1 4.9.
Screening COc1ccc([N+](=O)[O-])cc1N(CC(=O)Nc1ccccc1Br)S(C)(=O)=O returned IDH1 mut inh 2.1.
`C[C@@H]1CN([C@@H](C)CO)C(=O)c2cc(NC(=O)Nc3ccc(F)cc3)ccc2O[C@@H](C)CCCCO[C@@H]1CN(C)C(=O)C1CCCCC1` gave GASC1 inh 0.5 and T cruzi growth-1 19.2.
